Among all 2,500 compounds or so, about 1,200 (48%) were called active.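 How the source made its calls: active means mean activation above the low control average plus 3 SD, as set in the primary screen (cut at about 12% in these data); inactive means the rest.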 The set was probably picked from earlier hits. Some of the results follow.

This test has as its target Troponin I, cardiac muscle (Homo sapiens) + Troponin T, cardiac muscle (Homo sapiens) + Troponin C, slow skeletal and cardiac muscles (Homo sapiens) (UniProt P19429+P45379+P63316). Nature of the test: calcium sensitizers of cardiac thin filaments – biochemical, IANBD-TnC fluorescence, triplicate, confirmation (AID 504383).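 Further: 0% = DMSO at 0.472 mM calcium and 100% = DMSO at 2.9 mM calcium.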 The settings on record: IANBD-labeled cardiac RTF, Ca2+ sensitivity fluorescence; at 7.2 µM; hits give high values; scaled from EC20 to saturating calcium; tested at EC20 calcium, 0.472 mM. In outline:
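Assay system: labelled regulated thin filament protein complex; schedule: 15 min compound incubation with filaments at 25 °C; benchmarks: low control EC20 calcium, high control EC100 calcium; reagent: Ca2+ 0.472 mM, EC20 level; doses: one dose, 7.2 µM nominal; evaluation: fluorescence gain scaled between EC20 and EC100 calcium controls; signal: filament fluorescence intensity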
As to `S=C(Nc1ccc(Cl)cc1)N(CCCN1CCOCC1)Cc1ccco1`, the activation is 11.2% (inactive). The figure for `Cc1ccc([C@@H]2C3COCC=C3C(C#N)=C(N)C2(C#N)C#N)o1` (some centres undefined) is 13.5% (active); for `O=C(NC1CCCCC1)c1cccc2c1C(=O)c1ccc(N3CCCC3)cc1S2(=O)=O` it is 87.8% (active); for `CCCn1c(=N)n(CC(O)c2ccco2)c2ccccc21` (centres undefined) it is 2.41% (inactive).

In the case of `Cc1cc(NC(=O)CCC(=O)N(CCC(C)C)C(C(=O)NC2CCCC2)c2cccnc2)no1` (centres undefined), the activation was 3.5% (inactive). Under `Oc1[nH]c2ccc(Br)cc2c1N=Nc1ccc(F)cc1` stands 22.7% (active); under `COC(=O)c1cc(NC(=O)c2ccccc2)c(=O)oc1/C=C/Nc1ccc(Oc2ccccc2)cc1`, 47.1% (active); under `COc1cccc(CNC(=O)CN(C)S(=O)(=O)c2ccc3c(c2)c(=O)n(C)c(=O)n3C)c1`, 11.5% (inactive). For the compound `O=C1C2C3C=CC(C4CC34)C2C(=O)N1/N=C/c1ccc(-c2ccc(F)cc2[N+](=O)[O-])o1` (centres undefined), the activation was 23.2% (active). With `C/C(=N/NC(=O)CNC(=O)Cc1ccccc1)c1ccco1`, the activation was 5.62% (inactive). Under `CCCN(CCC)C(=O)C1c2ccccc2Oc2ccccc21` stands 16.6% (active); under `COC(=O)c1cc(N2CCN(C)CC2)nc2ccccc12`, 9.59% (inactive). Under `Cn1cc(/C=C2\SC(=S)N(N3CCOCC3)C2=O)c2ccccc21` stands 12.7% (active); under `N#Cc1c(NCCCO)nc(-c2ccccc2)c2c1CCCC2`, 16.7% (active); under `CC1=CC(=C(C#N)C#N)C=C(C)N1Cc1ccc(Cl)cc1`, 52.2% (active). Consider `Cc1cc(C)n(-c2ccc([N+](=O)[O-])cc2-c2nn[nH]n2)n1`, for which the activation is 7.13% (inactive). The figure for `COc1cc2c(cc1NC(=O)COC(=O)/C=C/c1ccc([N+](=O)[O-])cc1)oc1ccccc12` is 4480% (active). The figure for `CC(=O)C1=C(C)N(CC2CC2)C(=O)N[C@H]1c1ccc(Br)cc1` is 102% (active); for `CC(C)(C)c1cc(NCc2ccccn2)n2ncc(-c3ccc(Cl)cc3)c2n1` it is 7.76% (inactive); for `CCOc1c2ccc(C(=O)NCCc3cccs3)cc2nn1CC` it is 9.3% (inactive). The figure for `Cn1ncc2c(O/N=C(\N)c3ccc(C(F)(F)F)cc3)ncnc21` is 93.4% (active); for `NC(=O)CC[C@@H]1NC(=O)[C@H](Cc2ccc(O)cc2)NC(=O)c2cc([N+](=O)[O-])cc(F)c2OCC[C@@H](C(N)=O)NC1=O` it is 0.64% (inactive).

As to `Cc1ccc(N2CN(Cc3cccnc3)CNC2=S)cc1`, the activation was 13.6% (active).

Turning to `N#C/C(=C\c1ccc(-c2ccc(F)cc2)o1)C(=O)Nc1nc(-c2cccs2)cs1`, the activation was 81.8% (active). In the case of `Cn1c(=O)cc(SCC(=O)NCC2COc3ccccc3O2)c2ccccc21` (centres undefined), the activation was 7.4% (inactive). As to `CCOc1ccc(C(=O)NCC(=O)Nc2ncccc2C)cc1OCC`, the activation is 16.6% (active). For `CCNC(=S)NNC(=O)CCn1cc(C)cn1`, the activation was 6.76% (inactive). As for `Cc1c(CN2CCCC(C)C2)c(O)n(CCO)c(=O)c1C#N` (centres undefined), the activation was 11.9% (active). For the compound `C=CCOc1ccc(Br)cc1CNCC`, the activation was 29.4% (active). The figure for `O=C(Cn1c2[n+](c3ccc(C(F)(F)F)cc31)CCCCC2)Nc1ccccc1` is 0.79% (inactive). Under `O=C(NCC1CC1)Nc1cccc(Cl)c1` stands 2.84% (inactive); under `O=C1CCCC(=NNC(=O)c2cc3ccccc3cc2O)C1`, 8.36% (inactive). As for `O=C(COc1ccccc1F)NC1CC1`, the activation is 66.3% (active). The figure for `COc1ccc(CN2CCN(C(=O)c3ccccc3F)CC2)c(OC)c1OC` is 44.3% (active). Regarding `Cc1ccccc1N(CC(N)=O)S(C)(=O)=O`, the activation was 4.33% (inactive).

Take `O=C(O)C1=C[C@H](c2ccccc2)C[C@H](OCc2ccc(CO)cc2)O1`: the activation was 1.76% (inactive). For the compound `CC1(C)c2ccccc2N2CC(=O)N(CC(N)=O)C21C` (centres undefined), the activation was 70.2% (active). Under `CC(=O)Nc1cc(C(=O)NCc2ccco2)ccc1Sc1ccc(F)cc1` stands 69.2% (active); under `CSCCC(NC(=O)c1ccc(Cl)cc1)C(=O)OCC(=O)c1ccc[nH]1` (centres undefined), 9.46% (inactive). Under `CCOC(=O)N1CCN(C(=S)Nc2ccccc2C)CC1` stands 32.7% (active); under `Cc1occc1C(=O)Nc1cccc([N+](=O)[O-])c1`, 30.8% (active).

Turning to `C(=Cc1c[nH]c2ccccc12)c1nccc2ccccc12`, the activation was 16.3% (active).

Regarding `CCn1c(Cc2ccccc2)nnc1SCC(=O)OC(C)C`, the activation was 11.8% (active). As to `CC(=O)c1cc(NC(=O)c2ccc(Cl)cc2)c(=O)oc1/C=C/N(C)C`, the activation was 5.44% (inactive). Under `C#CCN1c2ccccc2Sc2cccnc21` stands 13.6% (active). Consider `CN1CC=C2C(C#N)=C(N)C(C#N)(C#N)C(c3ccsc3)C2C1` (centres undefined), for which the activation is 7.36% (inactive). For the compound `CCOC(=O)CN1C(=O)N[C@@H](c2cccc(C(F)(F)F)c2)C(C(=O)OC)=C1C`, the activation was 1.28% (inactive). `CCOC(=O)c1ccc(NC(=O)c2cc3c(C)nn(-c4ccccc4Cl)c3s2)s1`: the activation is 16.9% (active). Under `Cn1c(=O)c(NC2CCCCC2)c2c3c(cccc31)C(=O)c1ccccc1-2` stands 9.43% (inactive). Take `CCOc1ccc(C(=O)NC2CCN(C(=O)Nc3ccccc3OC)CC2)cc1`: the activation is 2.1% (inactive).

Turning to `COCCNC(=O)C(c1ccc(C)o1)N(Cc1ccc(F)cc1)C(=O)Cn1nnc2ccccc21` (centres undefined), the activation is 4.47% (inactive). The figure for `CCC(C)n1ncn(-c2ccc(N3CCN(c4ccc(OCC5COC(Cn6cncn6)(c6ccc(Cl)cc6Cl)O5)cc4)CC3)cc2)c1=O` (centres undefined) is 390% (active). With `Cc1cc(C)c(NC(=S)N(C)C)c(C)c1`, the activation is 42.1% (active). With `O=C1c2cccc3c([N+](=O)[O-])ccc(c23)C(=O)N1Cc1cccnc1`, the activation is 3.03% (inactive). Under `N=C1c2ccccc2CN1c1ccc(S(=O)(=O)N2CCCCC2)cc1` stands 49.2% (active); under `Cc1ccc(-n2nc(C)c(=O)c(-c3ccccc3)c2NC(=O)c2cccs2)cc1`, 11.8% (active); under `CCOc1ccc(C(C(=O)NC2CCCCC2)N(C(=O)Cc2cccs2)c2ccc(-n3cnnn3)c(OC)c2)cc1` (centres undefined), 3.97% (inactive). Under `CCOC(=O)C1=C(C)N=c2s/c(=C/c3ccc(OCC(=O)O)c(OC)c3)c(=O)n2C1c1ccc(Cl)cc1` (centres undefined) stands 16.8% (active); under `CC(C)(ONC(=O)Nc1ccccc1Cl)C(=O)O`, 833% (active). Under `CN(C)/C=C/C(=O)c1ccc(Br)s1` stands 10.5% (inactive); under `COc1cccc(N=C2NC(=O)/C(=C/c3cc([N+](=O)[O-])ccc3O)S2)c1`, 9.82% (inactive); under `COc1ccc(CC(=O)NNC(=O)c2ccncc2)cc1`, 8.9% (inactive).

As for `Cc1nc(C)c2c(c1C(F)(F)F)-c1ccccc1C2(F)F`, the activation was 9.1% (inactive). For `Cc1cccc(OCc2nn[nH]n2)c1C`, the activation was 9.03% (inactive). Regarding `Cc1ccc(NC(=O)C(OC(=O)c2ccc(F)cc2)c2ccccc2)cc1Cl` (centres undefined), the activation was 8.32% (inactive). The figure for `CN(C)c1ccc(/C=C2\SC(N3CCCCC3)=NC2=O)cc1` is 1160% (active); for `CCOC(=O)/C(=C\c1ccc(N2CCC(c3ccccc3)=N2)cc1)C(C)=O` it is 8.5% (inactive); for `Oc1ccccc1C=NN=Cc1c(O)ccc2ccccc12` it is 6.43% (inactive). For `CN1CCN(S(=O)(=O)c2cccc(C(=O)Oc3cccc(Br)c3)c2)CC1`, the activation is 11.4% (inactive).

`Cc1ccccc1N=Cc1cc2c(cc1O)OC(N)=C(C#N)C2c1ccccc1` (centres undefined): the activation is 15.4% (active). Under `CCCn1c(CN2CCN(C(=O)OCC)CC2)nc2cc(NC(=O)CC)ccc21` stands 8.96% (inactive); under `Cc1cc(C)c(C#N)c(SCc2nnc(-c3ccccc3)o2)n1`, 50.8% (active); under `Cc1ccc(NC(=S)Nc2ccc3nc(-c4ccccn4)c(-c4ccccn4)nc3c2)cc1C`, 15.9% (active). `COC(=O)c1ccc2c(c1)C(C)(C)C(/C=C/c1ccccc1O)=[N+]2C`: the activation was 7.52% (inactive). The figure for `FC(F)(F)c1ccc(-c2nc(=S)[nH][nH]2)cc1` is 8.3% (inactive); for `O=C1/C(=C/c2cccc(F)c2)Oc2cc(O)ccc21` it is 5.33% (inactive); for `Cc1cc(-n2c(=O)c(C#N)cc3c(=O)n4ccccc4nc32)no1` it is 14.7% (active). Under `CCCOc1ccc(Cn2c(=O)oc3ccc(C)cc32)cc1OC` stands 23.1% (active); under `CCN(CC)c1ccc(C=C2SC(=S)NC2=O)cc1`, 57.9% (active). Under `CCN1CCN(c2c(/C=C3\SC(=S)N(Cc4ccco4)C3=O)c(C)c(C#N)c(=O)n2C)CC1` stands 4.2% (inactive); under `COc1ccc(N=C(N)N=C(N)N)c(OC)c1`, 7.88% (inactive); under `O=C(CCc1nc2sc3c(c2c(=O)[nH]1)CCCC3)Nc1ccccc1Cl`, 84.3% (active). In the case of `Cc1ccc(CNC(=O)CC(C)S(=O)(=O)c2ccc3c(c2)NC(=O)CS3)o1` (centres undefined), the activation is 354% (active). On to `CCOc1cc(C2C(C#N)=C(N)OC(C)=C2C(C)=O)cc(Br)c1O` (centres undefined), for which the activation was 213% (active). The figure for `O=C(CCc1ccc(S(=O)(=O)N2CCOCC2)cc1)OCC(=O)c1ccccc1` is 20.7% (active). Turning to `COc1ccc(C2OC34CCCCC3C(C#N)(C#N)C2(C#N)C(=N)O4)cc1` (centres undefined), the activation was 5.98% (inactive). Under `CCC(C(=O)O)N1C(=O)/C(=C/c2cccn2C)SC1=S` (centres undefined) stands 52.1% (active); under `CCN1CC=C2C(C1)C(c1ccc(Cl)s1)C(C#N)=C(N)C2(C#N)C#N` (centres undefined), 19.5% (active). Take `CC(=O)c1cccc(NC(=S)NC2CCCCC2)c1`: the activation was 8.2% (inactive). Under `O=C(O)c1cccc2c1C(=O)c1ccc(N3CCCC3)cc1S2(=O)=O` stands 6.28% (inactive); under `C[C@@H](C(=O)N1CCNCC1)n1cc(CCCN=C(N)N)nn1`, 107% (active). Under `CC(=O)Nc1ccc(NC(=O)C(C)OC(=O)/C(C#N)=C/c2ccc(N(C)C)cc2)cc1` (centres undefined) stands 17% (active); under `CCCCCCc1cc2cc(-c3nnc(-c4ccccc4O)o3)c(=O)oc2cc1O`, 14.4% (active).

Take `COc1ccc(N(CC(=O)Nc2ccccc2C(=O)NCC(C)C)S(C)(=O)=O)cc1`: the activation was 4.96% (inactive).

(Values after PubChem BioAssay AID504383 (The Scripps Research Institute Molecular Screening Center, 2011).)
